Test results taken from article PMC9589333 (ERJ Open Research, 2022).

Key:
healthy male subjects = assay: Phase I study; type: in vivo, human; settings: for Body weight, mean±SD change from baseline: placebo 0.21±1.06
How it was run: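 Healthy males aged 18–45 years with BMI 18.5–29.9 kg·m−2, partially randomised to oral test compound or matching placebo. Single doses were 36 or 48 mg, fasted and patient-blinded. Twice-daily doses were 6 or 12 mg over 14 days, fed and double-blind. Drug-related AEs were graded mild, moderate or severe. ECG, laboratory tests and, for multiple dosing, suicidality were also assessed. Descriptive statistics only.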

[1] = Phase I study: pharmacokinetics of BI 1015550 in plasma and urine; type: in vivo, human; settings: for AUCτ,1 / Cmax / RA,AUC (accumulation ratio) / RA,Cmax (accumulation ratio) / AUCτ,ss / CLR,0–120 (renal clearance) / fe0–120 (fraction excreted unchanged in urine 0–120 h) / AUC0−∞: gMean; for AUCτ,ss: steady state
How it was run: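 Oral test compound was given to healthy males as single doses (36 or 48 mg, fasted) or 6 or 12 mg twice daily (fed). Twice-daily dosing was a morning dose on day 1, none on day 2 (34-h sampling), days 3–13 twice daily, and a morning dose on day 14. Read-outs were plasma Cmax, AUC0–∞, first-dose and steady-state AUCτ, accumulation ratios and 0–120 h urinary excretion, reported as gMean with gCV.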

[2] = tested on: patients with idiopathic pulmonary fibrosis; assay: Phase Ic study; type: in vivo, human
How it was run: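 Randomised, double-blind, placebo-controlled within-dose-group study at 11 European sites. Patients with IPF, aged ≥40 years, had no nintedanib or pirfenidone within 30 days and none planned. Dosing was oral, 18 mg twice daily, for up to 12 weeks, reduced to 4 weeks by amendment. Drug-related AEs were graded mild, moderate or severe. ECG, laboratory tests and suicidality were also assessed. Descriptive statistics only.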

[3] = Phase Ic study: pharmacokinetics of BI 1015550 in plasma; type: in vivo, human
How it was run: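 IPF patients received oral 18 mg twice daily. Plasma Cmax and AUCτ,1 were taken after the first dose on day 1, and Cmax,ss and AUCτ,ss after the morning dose on day 14. Accumulation ratios were calculated as steady-state over single-dose values. Results are reported as geometric mean with gCV.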

[4] = tested on: patients with idiopathic pulmonary fibrosis; assay: Phase Ic study: exploratory lung function efficacy endpoints; type: in vivo, human; settings: IPF, 18 mg twice daily
human lung fibroblast = settings: in vitro; cited from earlier work
[5] = after single and multiple oral administration
[6] = IPF, 18 mg twice daily, placebo 40.0%

For [O-][S+]1CCc2nc(N3CCC(c4ncc(Cl)cn4)CC3)nc(NC3(CO)CCC3)c21 (centres unmarked) [BI 1015550], the “Subjects with any AE” value (healthy male subjects; MRD 6 mg twice daily, n=8) was 2 (25.0) n (%), the “Subjects with investigator-defined drug-related AEs” value (healthy male subjects; MRD 6 mg twice daily, n=8) was 2 (25.0) n (%) and the “Body weight, mean±SD change from baseline” value (healthy male subjects; MRD 6 mg twice daily) was “–1.21±0.43 kg”. For the same molecule, the “Clinically relevant laboratory finding: increase in blood triglycerides, considered drug-related” value (healthy male subjects; MRD 12 mg twice daily) was “one subject”, the “Subjects with any AE” value (healthy male subjects; MRD 12 mg twice daily, n=8) was 5 (62.5) n (%) and the “Subjects with investigator-defined drug-related AEs” value (healthy male subjects; MRD 12 mg twice daily, n=8) was 4 (50.0) n (%). For the same molecule, the “Body weight, mean±SD change from baseline” value (healthy male subjects; MRD 12 mg twice daily) was “–1.34±1.61 kg”, the “Suicidal ideation or behaviour (C-SSRS)” value (healthy male subjects; MRD part) was “No incidence” and the Gastrointestinal disorders (healthy male subjects; MRD part, placebo 12.5%) was 18.8%. For the same molecule, the “Nervous system disorders (headache)” value (healthy male subjects; MRD part, placebo 12.5%) was 31.3%, the “Subjects with AEs” value (healthy male subjects; MRD part, placebo 37.5%) was 43.8% and the “Subjects with any AE” value (healthy male subjects; MRD total, n=16) was 7 (43.8) n (%). For the same molecule, the “Subjects with investigator-defined drug-related AEs” value (healthy male subjects; MRD total, n=16) was 6 (37.5) n (%), the “Subjects with any AE” value (healthy male subjects; SRD 36 mg single dose, n=6) was 4 (66.7) n (%) and the “Subjects with investigator-defined drug-related AEs” value (healthy male subjects; SRD 36 mg single dose, n=6) was 2 (33.3) n (%). For the same molecule, the “Subjects with any AE” value (healthy male subjects; SRD 48 mg single dose, n=6) was 4 (66.7) n (%), the “Subjects with investigator-defined drug-related AEs” value (healthy male subjects; SRD 48 mg single dose, n=6) was 4 (66.7) n (%) and the “Deaths, severe AEs, serious AEs, AEs of special interest or other significant AEs” value (healthy male subjects; SRD and MRD parts) was “no reported”. The “ECG recordings or vital signs” value (healthy male subjects; SRD and MRD parts) was “no clinically relevant findings”, the “Intensity of all AEs” value (healthy male subjects; SRD and MRD parts) was “mild or moderate” and the Gastrointestinal disorders (healthy male subjects; SRD part, placebo 16.7%) was 25.0%. For the same molecule, the “Nervous system disorders (headache and dizziness)” value (healthy male subjects; SRD part, placebo 16.7%) was 41.7%, the “Subjects with AEs” value (healthy male subjects; SRD part, placebo 16.7%) was 66.7% and the “Subjects with any AE” value (healthy male subjects; SRD total, n=12) was 8 (66.7) n (%). For the same molecule, the “Subjects with investigator-defined drug-related AEs” value (healthy male subjects; SRD total, n=12) was 6 (50.0) n (%), the “Subjects with drug-related AEs” value (healthy male subjects; multiple doses (MRD total), placebo 12.5%) was 37.5% and the “Subjects with drug-related AEs” value (healthy male subjects; single dose (SRD total), placebo 16.7%) was 50.0%. For the same molecule, the “Dose proportionality of AUC” value ([1]; 36 mg to 48 mg single dose and 6 mg to 12 mg twice daily) was “dose-proportional increase in AUC”, the “Median time from last dosing to the maximum measured concentration” value [1, 5] was 1.25 to 1.52 h and the Terminal half-lives [1, 5] was 16 to 27 h. For the same molecule, the “AUCτ,1” value ([1]; MRD 6 mg twice daily, after first dose, fed, n=8, gCV 24.8%) was 564 nmol·h/L, the Cmax ([1]; MRD 6 mg twice daily, after first dose, fed, n=8, gCV 28.2%) was 103 nM and the “RA,AUC (accumulation ratio)” value ([1]; MRD 6 mg twice daily, fed, n=8, gCV 9.91%) was 1.85. For the same molecule, the “RA,Cmax (accumulation ratio)” value ([1]; MRD 6 mg twice daily, fed, n=8, gCV 35.0%) was 1.60, the “AUCτ,ss” value ([1]; MRD 6 mg twice daily, fed, n=8, gCV 25.7%) was 1050 nmol·h/L and the “AUCτ,1” value ([1]; MRD 12 mg twice daily, after first dose, fed, n=8, gCV 15.9%) was 1370 nmol·h/L. For the same molecule, the Cmax ([1]; MRD 12 mg twice daily, after first dose, fed, n=8, gCV 29.9%) was 229 nM, the “RA,AUC (accumulation ratio)” value ([1]; MRD 12 mg twice daily, fed, n=8, gCV 14.8%) was 1.68 and the “RA,Cmax (accumulation ratio)” value ([1]; MRD 12 mg twice daily, fed, n=8, gCV 23.6%) was 1.52. The “AUCτ,ss” value ([1]; MRD 12 mg twice daily, fed, n=8, gCV 15.8%) was 2300 nmol·h/L, the “CLR,0–120 (renal clearance)” value ([1]; SRD 36 mg, fasted, n=4, gCV 21.5%) was 30.5^+ mL·min^−1 and the “fe0–120 (fraction excreted unchanged in urine 0–120 h)” value ([1]; SRD 36 mg, fasted, n=5, gCV 45.2%) was 12.5^¶ %. For the same molecule, the Cmax ([1]; SRD 36 mg, fasted, n=6, gCV 20.7%) was 710 nM, the “AUC0−∞” value ([1]; SRD 36 mg, fasted, n=6, gCV 21.2%) was 5910 nmol·h/L and the “fe0–120 (fraction excreted unchanged in urine 0–120 h)” value ([1]; SRD 48 mg, fasted, n=4, gCV 13.4%) was 12.1^+ %. For the same molecule, the “CLR,0–120 (renal clearance)” value ([1]; SRD 48 mg, fasted, n=4, gCV 20.6%) was 25.2^+ mL·min^−1, the “AUC0−∞” value ([1]; SRD 48 mg, fasted, n=5, gCV 17.2%) was 8700^¶ nmol·h·L^−1 and the Cmax ([1]; SRD 48 mg, fasted, n=6, gCV 15.5%) was 955 nM. The Steady state reached ([1]; multiple twice-daily administrations) was no more than 6 days, the “Mean observed weight loss” value ([2]; IPF patients treated for up to 12 weeks, placebo –1.18) was “–1.74 kg” and the “12-lead ECG or vital signs” value ([2]; IPF, 18 mg twice daily) was “no clinically relevant findings”. For the same molecule, the “C-reactive protein (laboratory tests)” value ([2]; IPF, 18 mg twice daily) was “slight increase”, the Deaths ([2]; IPF, 18 mg twice daily) was “no reported deaths” and the Diarrhoea ([2]; IPF, 18 mg twice daily) was 40.0%. The Nasopharyngitis ([2]; IPF, 18 mg twice daily) was 40%, the “Severe AE (considered drug related, led to discontinuation)” value ([2]; IPF, 18 mg twice daily) was “one severe AE of insomnia” and the “Suicidal ideation or behaviour (C-SSRS)” value ([2]; IPF, 18 mg twice daily) was “no cases”. For the same molecule, the “Body weight, difference between the two treatment groups” value ([2]; IPF, 18 mg twice daily vs placebo) was “no notable difference”, the “AE leading to discontinuation of study drug” value ([2]; IPF, 18 mg twice daily, n=10) was 1 (10.0) n (%) and the “Investigator-defined drug-related AE” value ([2]; IPF, 18 mg twice daily, n=10) was 9 (90.0) n (%). The “Patients requiring or prolonging hospitalisation” value ([2]; IPF, 18 mg twice daily, n=10) was 1 (10.0) n (%), the “Patients with AESI (hepatic injury)” value ([2]; IPF, 18 mg twice daily, n=10) was 0 (0.0) n (%) and the “Patients with SAEs” value ([2]; IPF, 18 mg twice daily, n=10) was 1 (10.0) n (%). For the same molecule, the “Patients with other significant AEs according to ICH E3” value ([2]; IPF, 18 mg twice daily, n=10) was 1 (10.0) n (%), the “Severe AEs” value ([2]; IPF, 18 mg twice daily, n=10) was 1 (10.0) n (%) and the Gastrointestinal disorders [2, 6] was 80.0%. For the same molecule, the Infections and infestations [2, 6] was 50.0%, the “Patients with drug-related AEs” value ([2]; IPF, 18 mg twice daily, placebo 60.0%) was 90.0% and the “Exposure predictions (AUC0-24,ss) versus predefined exposure threshold” value ([3]; 24 mg twice-daily dose group (not dosed)) was “exceeded the predefined exposure threshold”. The “Administrations until 95% of the steady-state concentration was reached” value ([3]; IPF, 18 mg twice daily) was “approximately five”, the “Accumulation ratio based on AUCτ” value ([3]; gMean, IPF, 18 mg twice daily) was 1.87 and the “Accumulation ratio based on Cmax” value ([3]; gMean, IPF, 18 mg twice daily) was 1.66. For the same molecule, the “AUCτ,1” value ([3]; gMean, IPF, 18 mg twice daily, day 1 after first dose, n=10, gCV 18.2%) was 1990 nmol·h/L, the Cmax ([3]; gMean, IPF, 18 mg twice daily, day 1 after first dose, n=10, gCV 23.1%) was 277 nM and the “AUCτ,ss” value ([3]; gMean, IPF, 18 mg twice daily, day 14 steady state, n=10, gCV 49.5%) was 3.72 µM·h. The “Difference in pharmacokinetic parameters between healthy volunteers and patients with IPF” value ([3]; in vivo) was “no difference”, the “Effect on lung function parameters” value ([4]; over the course of the trial) was “no clear effect” and the “Trend towards a slight reduction in FVC over time (seen in placebo group)” value ([4]; data not shown) was “not observed”. For the same molecule, the “Human lung fibroblast proliferation” value (human lung fibroblast) was “inhibition” and the Myofibroblast transformation (human lung fibroblast) was “inhibition”.
